Results on 11 compounds are retold here after ChEMBL document CHEMBL1152551, “Synthesis and pharmacological evaluation of novel 1- and 8-substituted-3-furfuryl xanthines as adenosine receptor antagonists” (Bioorg Med Chem, 2009).

One may read the Ki as a measure of affinity in units of concentration, obtained from inhibition or displacement. The low end stands for higher affinity, the high end for lower affinity.

The target of experiment [1] is T1, Adenosine receptor A1 (Rattus norvegicus) (UniProt P25099).
T1 sequence (whole entry): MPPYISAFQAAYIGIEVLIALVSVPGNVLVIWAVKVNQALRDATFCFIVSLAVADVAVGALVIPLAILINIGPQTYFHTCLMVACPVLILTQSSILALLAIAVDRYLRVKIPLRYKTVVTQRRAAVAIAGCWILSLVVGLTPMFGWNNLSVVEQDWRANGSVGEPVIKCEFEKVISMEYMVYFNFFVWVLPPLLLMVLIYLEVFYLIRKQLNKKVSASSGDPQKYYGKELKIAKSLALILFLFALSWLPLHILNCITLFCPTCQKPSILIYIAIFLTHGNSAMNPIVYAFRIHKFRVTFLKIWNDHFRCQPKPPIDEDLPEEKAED
Nature of the experiment: Displacement of [3H]DPCPX form adenosine A1 receptor in rat cortex membrane at 1 uM. The experiment is classed as cell membranes. In outline:
(§1)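 Single concentration of 1 µM tested for displacement of specific radioligand binding, given as percentage displacement. Rat A1 in rat cortex membranes with [3H]DPCPX; human A2B in HEK-293 cells with [3H]DPCPX; human A2A in HeLa cells with [3H]ZM241385; human A3 in HeLa cells with [3H]NECA.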
Background: Loss of bound radioactivity is the signal in a displacement assay; it reports binding, not function.

The target of experiment [2] is T2, Adenosine receptor A2b (Homo sapiens) (UniProt P29275).
T2 sequence (whole entry): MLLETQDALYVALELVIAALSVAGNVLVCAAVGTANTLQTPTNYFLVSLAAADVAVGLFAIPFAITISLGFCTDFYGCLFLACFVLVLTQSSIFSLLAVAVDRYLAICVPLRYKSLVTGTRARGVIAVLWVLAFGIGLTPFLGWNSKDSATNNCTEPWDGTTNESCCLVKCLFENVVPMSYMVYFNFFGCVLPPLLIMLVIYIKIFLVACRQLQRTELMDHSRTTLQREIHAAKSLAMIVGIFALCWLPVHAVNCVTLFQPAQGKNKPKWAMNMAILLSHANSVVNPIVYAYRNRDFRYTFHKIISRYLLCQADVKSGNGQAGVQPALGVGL
Nature of the experiment: Displacement of [3H]DPCPX from human adenosine A2B receptor expressed in HEK293 cells at 1 uM. The experiment is classed as cell-based. In outline: as §1

The target in experiment [3] is Adenosine receptor A2a (Homo sapiens, UniProt P29274). In words: Displacement of [3H]ZM241385 from human adenosine A2A receptor expressed in HeLa cells at 1 uM by microplate beta scintillation counting. The experiment is classed as cell-based. In outline:
as §1

Experiment [4] has as its target T3, Adenosine receptor A3 (Homo sapiens) (UniProt P0DMS8).
T3 sequence (whole entry): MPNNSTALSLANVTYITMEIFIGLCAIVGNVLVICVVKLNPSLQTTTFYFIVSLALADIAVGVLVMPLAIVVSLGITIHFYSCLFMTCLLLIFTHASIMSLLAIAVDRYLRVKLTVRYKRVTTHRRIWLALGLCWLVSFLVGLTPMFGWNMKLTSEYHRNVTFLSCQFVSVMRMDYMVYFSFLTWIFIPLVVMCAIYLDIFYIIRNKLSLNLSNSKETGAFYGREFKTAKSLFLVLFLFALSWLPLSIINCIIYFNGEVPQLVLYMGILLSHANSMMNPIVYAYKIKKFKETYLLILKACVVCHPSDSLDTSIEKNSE
In words: Displacement of [3H]NECA from human recombinant adenosine A3 receptor expressed in HeLa cells at 1 uM. The experiment is classed as cell-based. In outline:
as §1

Experiment [5] deals with T4, Adenosine receptor A2b (Homo sapiens, UniProt P29275).
T4 sequence (P29275 whole entry): T2 sequence (whole entry)
Nature of the experiment: Displacement of [3H]DPCPX from human adenosine A2B receptor expressed in HEK293 cells. The experiment is classed as cell-based. In outline:
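Competition binding with radioligand: rat A1 in rat cortex membranes with [3H]DPCPX; human A2B expressed in HEK-293 cells with [3H]DPCPX; human A2A expressed in HeLa cells with [3H]ZM241385. Affinity reported as pKi; compounds not fully displacing specific binding at 1 µM were instead given as displacement percentage. SEM below 10%.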

Adenosine receptor A2a, sequence (P29274 whole entry): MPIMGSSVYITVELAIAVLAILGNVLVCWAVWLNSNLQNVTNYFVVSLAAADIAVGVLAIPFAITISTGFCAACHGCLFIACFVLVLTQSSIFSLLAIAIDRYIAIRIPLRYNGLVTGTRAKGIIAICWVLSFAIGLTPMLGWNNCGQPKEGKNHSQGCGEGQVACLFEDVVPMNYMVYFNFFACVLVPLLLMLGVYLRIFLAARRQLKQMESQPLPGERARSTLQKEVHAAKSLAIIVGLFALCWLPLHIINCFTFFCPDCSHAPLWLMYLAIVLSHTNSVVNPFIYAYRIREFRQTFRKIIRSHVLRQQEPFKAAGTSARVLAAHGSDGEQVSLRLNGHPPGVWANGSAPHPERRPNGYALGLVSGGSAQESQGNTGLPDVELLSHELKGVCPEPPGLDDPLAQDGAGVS

As for `CCS(=O)(=O)CCn1c(=O)c2[nH]c(Cc3ccccc3)nc2n(Cc2ccco2)c1=O`, the Activity was found to be 2% in experiment [1], 20% in experiment [2], 1% in experiment [3] and 1% in experiment [4].
Take `COCCn1c(=O)c2[nH]c(Cc3c(F)cccc3F)nc2n(Cc2ccco2)c1=O`: the Activity in experiment [1] was determined as 28%; in experiment [2], 70%; in experiment [3] it was 23%; in experiment [4], 4%.
The matching figures for `COCCn1c(=O)c2[nH]c(Cc3ccccc3)nc2n(Cc2ccco2)c1=O`: 27%, 65%, 32% and 5%.
Taken in the same sequence, the figures for `O=c1c2[nH]c(Cc3c(F)cccc3F)nc2n(Cc2ccco2)c(=O)n1CC1CC1` were 14%, 59%, 6% and 7%.
Turning to `CCOCCn1c(=O)c2[nH]c(Cc3ccccc3)nc2n(Cc2ccco2)c1=O`, the Activity was found to be 25% in experiment [1], 31% in experiment [2], 2% in experiment [3] and 6% in experiment [4].
Taken in the same sequence, the figures for `CCCCCn1c(=O)c2[nH]c(Cc3cccs3)nc2n(Cc2ccco2)c1=O` were 21%, 17%, 10% and 11%.
Turning to `CCSCCn1c(=O)c2[nH]c(Cc3cccs3)nc2n(Cc2ccco2)c1=O`, the Activity in experiment [1] was determined as 32%; in experiment [3], 4%; in experiment [4], 13%. Also, the affinity in experiment [5], expressed as Ki, was 275 nM.
Take `COCCn1c(=O)c2[nH]c(Cc3cccs3)nc2n(Cc2ccco2)c1=O`: the Activity came to 17% in experiment [1], 70% in experiment [2], 34% in experiment [3] and 2% in experiment [4].
Taken in the same sequence, the figures for `CC[S+]([O-])CCn1c(=O)c2[nH]c(Cc3ccccc3)nc2n(Cc2ccco2)c1=O` (centres undefined) were 1%, 9%, 11% and 26%.
Regarding `CCSCCn1c(=O)c2[nH]c(Cc3ccco3)nc2n(Cc2ccco2)c1=O`, the Activity in experiment [1] came out at 42%; in experiment [3], 17%; in experiment [4], 4%. In experiment [5], this compound had an inhibition constant Ki of 646 nM.
Regarding `C=CCn1c(=O)c2[nH]c(Cc3c(F)cccc3F)nc2n(Cc2ccco2)c1=O`, the Activity in experiment [1] turned out to be 3%; in experiment [2] it was 24%; in experiment [3], 11%; in experiment [4], 1%.
